# From BindingDB's records for doi:10.1021/jm100062h (Ferrara University, 2010)
# What was measured:
# [1] = target: T1, Transient receptor potential cation channel subfamily A member 1 (Homo sapiens, UniProt O75762); experiment: Activation of TRPA1 channel
# Outline: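 Cell lines transfected with TRPA1 and loaded with a calcium-sensitive dye, read on FLIPR. Calcium influx is counted as the change in fluorescence above background. Each material was tested by preincubation or by direct addition. Calcium counts are expressed as a percentage of the control calcium count.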
# [2] = target: T1, Transient receptor potential cation channel subfamily A member 1; experiment: Antagonist activity at human TRPA1 channel expressed in CHO cells assessed as inhibition of cinnamaldehyde-induced intracellular calcium influx
# T1 sequence (O75762 whole entry): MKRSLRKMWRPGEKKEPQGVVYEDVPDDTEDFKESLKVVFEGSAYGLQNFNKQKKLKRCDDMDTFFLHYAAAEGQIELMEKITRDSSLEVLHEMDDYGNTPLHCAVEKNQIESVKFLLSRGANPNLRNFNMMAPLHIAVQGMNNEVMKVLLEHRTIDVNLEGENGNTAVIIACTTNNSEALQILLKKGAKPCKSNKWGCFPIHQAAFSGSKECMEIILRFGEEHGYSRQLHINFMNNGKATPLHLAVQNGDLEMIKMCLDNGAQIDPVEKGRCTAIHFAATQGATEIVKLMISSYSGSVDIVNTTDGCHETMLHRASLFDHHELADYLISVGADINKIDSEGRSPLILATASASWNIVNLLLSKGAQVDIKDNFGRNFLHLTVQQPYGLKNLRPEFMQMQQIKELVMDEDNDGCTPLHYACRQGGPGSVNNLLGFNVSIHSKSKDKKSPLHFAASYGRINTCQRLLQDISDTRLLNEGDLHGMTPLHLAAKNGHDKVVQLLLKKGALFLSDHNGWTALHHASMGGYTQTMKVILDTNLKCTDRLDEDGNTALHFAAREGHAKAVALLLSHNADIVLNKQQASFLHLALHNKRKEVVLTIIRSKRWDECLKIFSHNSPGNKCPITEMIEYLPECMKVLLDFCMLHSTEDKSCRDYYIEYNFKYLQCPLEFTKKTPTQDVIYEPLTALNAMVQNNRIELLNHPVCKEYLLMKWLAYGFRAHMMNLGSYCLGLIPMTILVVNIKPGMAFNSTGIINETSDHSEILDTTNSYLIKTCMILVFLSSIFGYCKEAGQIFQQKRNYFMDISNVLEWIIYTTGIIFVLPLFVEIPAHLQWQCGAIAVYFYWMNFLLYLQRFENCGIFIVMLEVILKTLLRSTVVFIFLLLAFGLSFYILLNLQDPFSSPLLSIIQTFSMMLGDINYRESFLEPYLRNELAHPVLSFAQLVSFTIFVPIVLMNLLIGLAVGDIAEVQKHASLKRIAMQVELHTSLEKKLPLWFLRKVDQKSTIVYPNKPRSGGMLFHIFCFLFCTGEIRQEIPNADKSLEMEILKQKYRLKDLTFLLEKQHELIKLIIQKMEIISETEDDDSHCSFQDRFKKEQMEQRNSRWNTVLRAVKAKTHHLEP
Structure (SMILES),EC50 [1] [µM],IC50 [2] [µM]
CC(C)[C@@H]1CC[C@@H](C)C[C@H]1O,28.4,
CCC(N=O)C(C)=Cc1cncc2ccccc12 (stereo unspecified) [1-(isoquinolin-4-yl)-2-methylpent-1-en-3-one oxime],,> 100
CCC(N=O)C(C)=Cc1cnccc1C (stereo unspecified) [2-methyl-1-(4-methylpyridin-3-yl)pent-1-en-3-one oxime],,> 100
CCC(N=O)C(C)=Cc1ccc(C(F)(F)F)nc1 (stereo unspecified) [2-methyl-1-(6-(trifluoromethyl)pyridin-3-yl)pent-1-en-3-one oxime],,> 100
CCC(N=O)C(C)=Cc1ccc(C)nc1 (stereo unspecified) [2-methyl-1-(6-methylpyridin-3-yl)pent-1-en-3-one oxime],,> 100
CCC(N=O)C(C)=Cc1cnc2ccccc2c1 (stereo unspecified) [2-methyl-1-(quinolin-3-yl)pent-1-en-3-one oxime],,> 100
